LANA-H2A inh: blockers of LANA interaction with H2A/H2B – biochemical, FP readout, HTS, primary screen. Protein LANA1 (Human herpesvirus 8 type P (isolate GK18)), Q9QR71. cell-free LANA-H2A/H2B peptide, fluorescence polarization. inhibition, % (test concentration not listed). hit rate 0.6% among 320,000. AID 2629, 2010; in the data active = inhibition mostly above about 10%, no sharp cut-off; inactive = mostly below about 6.7%
TRPML3 ag: human TRPML3 channel agonists, primary screen, cell-based, HEK293 TRPML3-YFP, Fluo-8 calcium fluorescence, 3 µM. hit rate 0.29% among 220,000. Mucolipin-3 (Homo sapiens), Q8TDD5. activation, % at 3 µM. 100% = the carbachol control signal. AID 1448, 2008;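 active = activation above its plate's cutoff, the mean activation of the plate's test wells plus 3 SD, cut at about 12% in these data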;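 also: 0% = DMSO only wells and 100% = carbachol wells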
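Test system: TRPML3-YFP stable HEK293 cells. Doses: single point at 3 µM. Incubation: dye loading 1 h 37 °C then 30 min ambient, 125 s read. Signal: Fluo-8 calcium dye fluorescence, ex 470-495, em 515-575 nm. Measure: percent activation from peak-to-basal fluorescence ratio, scaled between DMSO and carbachol.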
GPR7 antag: GPR7 receptor antagonists, primary screen, cell-based, fluorescence, single concentration. inhibition, % at 4.4 µM. GPR7-expressing cells, fluorescence antagonist assay. AID 1861, 2009. Neuropeptides B/W receptor type 1 (Homo sapiens), P48145. hit rate 1.1% among 290,000; in the data active = inhibition above about 16%, passing the limit was not always enough;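 also: cells stimulated with the agonist NPW; 0% = agonist with vehicle and 100% = vehicle without agonist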
TAAR1 antagonist: human TAAR1 antagonists, primary screen, Fluo-8 calcium fluorescence, CHO RD-HGA16 cells | inhibition, % at 3 µM | antagonist | Trace amine-associated receptor 1 (Homo sapiens), Q96RJ0 | hit rate 1.5% among 360,000 | AID 624466, 2012;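 active = inhibition above a per-plate cutoff, the mean inhibition of test compounds on that plate plus 3 SD, cut at about 49% in these data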;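 also: 0% = DMSO plus EC80 beta-PEA response and 100% = DMSO alone without agonist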
Target sequence (Q96RJ0 whole entry, looked up): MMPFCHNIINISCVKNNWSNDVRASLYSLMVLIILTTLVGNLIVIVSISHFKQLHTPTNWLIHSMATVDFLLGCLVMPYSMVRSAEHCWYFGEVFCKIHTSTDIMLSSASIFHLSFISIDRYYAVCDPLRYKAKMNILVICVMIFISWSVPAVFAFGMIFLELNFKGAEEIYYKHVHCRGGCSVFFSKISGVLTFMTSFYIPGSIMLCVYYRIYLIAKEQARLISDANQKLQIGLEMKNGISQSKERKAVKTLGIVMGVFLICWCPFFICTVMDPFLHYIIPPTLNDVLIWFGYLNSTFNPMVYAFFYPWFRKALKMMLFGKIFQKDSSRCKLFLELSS
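Material: CHO RD-HGA16 cells bearing hTAAR1; compound dosing: one-point dosing, 3 µM nominal final; schedule: dye loading 75 min at 37 °C, then 30 min room temperature; measured by: calcium fluorescence with Fluo-8; control set: vehicle and agonist controls; replication: n of 1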
zfTRPN1 agonist: zebrafish TRPN1 channel agonists, primary screen, cell-based, HEK293, calcium fluorescence. AID 1424, 2008. hit rate 0.18% among 220,000. transient receptor potential cation channel N1 (TRPN1/NompC), Danio rerio. activation, % at 3 µM. HEK293 zebrafish TRPN1-YFP, Fluo-8 calcium fluorescence; 100% = response to 87 µM carbachol;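 active = activation above its plate's cutoff, the mean activation of test wells on that plate plus 3 SD, cut at about 19% in these data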;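 also: 0% = DMSO alone and 100% = 87 µM carbachol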
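Material: zebrafish TRPN1-YFP in HEK293 cells; Doses: single test compound dose, 3 µM nominal, 0.3% DMSO; Timing: dye loading 1 h at 37 °C, then 30 min room temperature; Technique: intracellular calcium fluorescence with Fluo-8; Benchmarks: high carbachol 87 µM, low DMSO alone.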
TAAR1 agonist: human TAAR1 agonists, primary screen, Fluo-8 calcium fluorescence, CHO RD-HGA16 cells; Trace amine-associated receptor 1 (Homo sapiens), Q96RJ0; activation, % at 3 µM; AID 624467, 2012; vehicle wells 0%, saturating PEA agonist 100%; hit rate 0.99% among 360,000;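 active = activation above the mean activation of all test compounds in the run plus 3 SD, cut at about 38% in these data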
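Signal – calcium-sensitive Fluo-8 signal, excitation 470-495, emission 515-575 nm · System – RD-HGA16 (CHO) cells co-expressing Gα16 and hTAAR1 · Incubation – 17-24 h seeding, 75 min 37 °C dye, 30 min RT · Compound dosing – 3 µM single concentration · Repeats – no replicates (n 1)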
TAAR1 nonsel count: nonselective antagonists in TAAR1 counter-screen cells, counter-screen for hTAAR1 antagonist project, cell-based, fluorescence, calcium. counterscreen cell line, antagonist mode. hit rate 77% among 2,400. inhibition, % at 3 µM. shares compounds with TAAR1 antagonist; in the data active = inhibition above about 22%;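 also: CHO-Ga16 host cells stimulated with ATP at an EC80 level; 0% = agonist EC80 plus vehicle and 100% = vehicle without agonist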
TAAR1 ant conf: human TAAR1 antagonists, retest of hits, confirmation, cell-based, fluorescence | hit rate 40% among 2,400 | AID 651785, 2012 | inhibition, % at 3 µM | TAAR1-expressing cells, fluorescence antagonist read-out | shares compounds with TAAR1 antagonist; in the data active = inhibition above about 49%;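 also: CHO-Ga16 host cells challenged with agonist PEA near its EC80; 0% = agonist at EC80 plus vehicle and 100% = vehicle with no agonist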
Ga16 ag counter: calcium activation in Ga16-expressing cells, counter-screen for TAAR1 antagonist project, cell-based, fluorescence; hit rate 18% among 2,400; agonist counterscreen; shares compounds with TAAR1 antagonist; activation, % at 3 µM; AID 651953, 2012; in the data active = activation above about 12%;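 also: 0% = vehicle wells and 100% = saturating stimulus response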
TAAR1 ag count: TAAR1 activation by candidate antagonists – cell-based, fluorescence, counter-screen for TAAR1 antagonist project. shares compounds with TAAR1 antagonist. hTAAR1 cell line, agonist mode. activation, % at 3 µM. hit rate 2% among 2,400. AID 651955, 2012; in the data active = activation above about 37%;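 also: CHO cells stably expressing TAAR1 with calcium dye readout; 0% = DMSO vehicle and 100% = full agonist response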
An asterisk follows results filed as active; · = no result given. Most compounds without a hit are left out; they make up all but 3.4% or so of the library.

SMILES | LANA-H2A inh | TRPML3 ag | GPR7 antag | TAAR1 antagonist | zfTRPN1 agonist | TAAR1 agonist | TAAR1 nonsel count | TAAR1 ant conf | Ga16 ag counter | TAAR1 ag count
C=CCNc1ncnc2c1ncn2[C@H]1CN(Cc2ccccc2)C[C@@H](CO)O1 | · | · | · | -21.9 | · | 0.7 | · | · | · | ·
CCN(CC)S(=O)(=O)c1ccc(C(O)=C(C#N)c2nc3ccccc3n2C)cc1 | · | · | · | 65.6* | · | 16.1 | 30.5* | 58.7* | 13.1* | 14.6
CCOC(=O)[C@@H]1CSCCS(=O)(=O)N1C(=O)[C@H](CCSC)NC(=O)OC(C)(C)C | · | · | · | -23.2 | · | 0.2 | · | · | · | ·
CCSc1nc2ccccc2c(=O)n1CCc1ccc(OC)c(OC)c1 | -0.9 | -0.6 | -12.0 | 61.2* | 0.0 | 4.3 | 29.8* | 43.5 | 4.1 | 6.9
COC(=O)C1CCN(C2CN(Cc3cn(Cc4ccc(C(F)(F)F)cc4)nn3)S(=O)(=O)C2)CC1 (stereo not given) | · | · | · | -6.8 | · | 5.8 | · | · | · | ·
CN(C)S(=O)(=O)n1cc(/C=C(\NC(=O)c2ccccc2Cl)C(=O)NCCCn2ccnc2)c2ccccc21 | -0.6 | · | -2.1 | 54.7* | · | 7.8 | 16.7 | 30.9 | 6.7 | 2.8
O=C(Cc1ccccc1)NCCc1cccc(Cl)c1 | -1.8 | -1.4 | -3.0 | -3.0 | -1.2 | 7.6 | · | · | · | ·

Screening results as filed in PubChem.
